Laboratory results reported in ChEMBL document CHEMBL4270554, “Discovery of the cancer cell selective dual acting anti-cancer agent (Z)-2-(1H-indol-3-yl)-3-(isoquinolin-5-yl)acrylonitrile (A131)” (Eur J Med Chem, 2018).

Tests used:
AZ-521 cell line = experiment: Antiproliferative activity against human AZ-521 cells after 72 hrs by MTT assay; format: functional; conditions: AZ-521, 72 h
Outline: (§1)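 Cells cultured at 37 °C, 5% CO₂ in medium with 10% FBS and penicillin/streptomycin, used within 12-20 passages. Seeded at 2.5×10^3 cells/well for 24 h, then compound added from DMSO stocks at 200-fold final concentration (final DMSO 0.5% v/v). After 72 h, 0.5 mg/mL MTT for 3 h, formazan dissolved in DMSO, A570 read. IC50 from sigmoidal fit; three independent determinations.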

A549 = experiment: Antiproliferative activity against human A549 cells after 72 hrs by MTT assay; format: functional; conditions: A549, 72 h; outline: as §1
HCT-15 = experiment: Antitumor activity against human HCT15 cells xenografted in BALB/c athymic nu/nu mouse assessed as tumor growth inhibition at 20 mg/kg, ip bid administered 12 days relative to control; format: functional; conditions: HCT-15, ip, 288 h, read-out: TGI
Outline: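 Female BALB/c nu/nu mice (5-7 weeks) given 5×10^6 HCT15 cells subcutaneously in flank. At 100–300 mm³, randomized into groups of 6. Dosed IP twice daily for 12 days at 20 mg/kg in 10% DMSO, 50% PEG400, deionized water pH 5.0, vs vehicle. Tumor volumes tracked; mean ± SEM, two-way ANOVA vs vehicle.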

SNU1 = experiment: Antiproliferative activity against human SNU1 cells after 72 hrs by MTT assay; format: functional; conditions: SNU1, 72 h; outline: as §1
Huh-7 = experiment: Antiproliferative activity against human HuH7 cells after 72 hrs by MTT assay; format: functional; conditions: Huh-7, 72 h; outline: as §1
[1] = Intrinsic clearance in pooled female rat liver microsomes assessed per mg protein at 3 uM preincubated for 5 mins followed by NADPH addition measured after 45 mins by LC-MS/MS method; format: ADME, microsome; conditions: read-out: CLH
Outline: (§2)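 Pooled female or male rat liver microsomes (0.3 mg protein/mL) with substrate at final 3 μM in 0.1 M phosphate pH 7.4. Pre-incubated 5 min at 37 °C, then started with NADPH (final 1 mM). Sampled at 0–45 min in triplicate, quenched with cold acetonitrile plus internal standard. Parent measured by LC-MS/MS. Midazolam as positive control; no-NADPH negative control.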

MCF7 = experiment: Antiproliferative activity against human MCF7 cells after 72 hrs by MTT assay; format: functional; conditions: MCF7, 72 h; outline: as §1
HeLa [2] = experiment: Inhibition of colony formation in human HeLa cells at 0.6 uM after 7 days by plate colony counting method relative to control; format: functional; conditions: 168 h
Outline: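 Anchorage-independent growth: HeLa cells (1×10^4 per well) in 0.4% soft agar layered over 1% agar. Compound added at final 0.15, 0.3, 0.6, 1.25, 2.5 and 5 μM. HeLa colonies counted.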

NUGC-3 = experiment: Antiproliferative activity against human NUGC3 cells after 72 hrs by MTT assay; format: functional; conditions: NUGC-3, 72 h; outline: as §1
[3] = Antiproliferative activity against human NCC59 cells after 72 hrs by MTT assay; format: functional; outline: as §1
BJ [4] = experiment: Cell cycle arrest in human BJ cells assessed as accumulation at sub-G1 phase at 5 uM after 48 hrs; format: cell-based
Outline: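 Isogenic normal and fully transformed BJ fibroblasts (hTert, small t, shRNAs to p53 and pRb, H-RasV12-ER) exposed to 5 μM for 48 h. Percentage of cells in sub-G1 phase determined as a cell death measure.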

hTERT-BJ = experiment: Inhibition of mitotic progression in human hTERT-BJ cells transformed with hTert, small t, shRNAs against p53 and pRb and H-RasV12-ER assessed as increase in phosphorylated histone H3 (Ser10) level at 5 uM after 24 hrs by immunoblot analysis relative to control; format: functional
Outline: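 Fully transformed BJ fibroblasts (hTert, small t, shRNAs to p53 and pRb, H-RasV12-ER) treated 24 h at 5 μM. Immunoblot protocol as for HeLa. pH3 (Ser10) band intensity expressed as fold of DMSO control; under 2-fold counted as insignificant.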

[5] = Antiproliferative activity against human SGCC-GC38 cells after 72 hrs by MTT assay; format: functional; outline: as §1
BJ [6] = experiment: Induction of apoptosis in human BJ cells assessed as activation of caspase-3/7 up to 5 uM after 48 hrs by caspase-Glo 3/7 luminescent assay; format: cell-based
Outline: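 Normal and transformed BJ cells treated 48 h across a concentration series. Caspase-3/7 activity by Caspase-Glo 3/7 luminescence, normalized to viable cell number from MTT. Mean ± S.D., n=3; two-tailed unpaired t tests.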

HCT-116 = experiment: Antiproliferative activity against human HCT116 cells after 72 hrs by MTT assay; format: functional; conditions: HCT-116, 72 h; outline: as §1
SNU-16 = experiment: Antiproliferative activity against human SNU16 cells after 72 hrs by MTT assay; format: functional; conditions: SNU-16, 72 h; outline: as §1
SCH = experiment: Antiproliferative activity against human SCH cells after 72 hrs by MTT assay; format: functional; outline: as §1
HT-29 = experiment: Antiproliferative activity against human HT-29 cells after 72 hrs by MTT assay; format: functional; conditions: HT-29, 72 h; outline: as §1
[7] = Intrinsic clearance in pooled male rat liver microsomes assessed per mg protein at 3 uM preincubated for 5 mins followed by NADPH addition measured after 45 mins by LC-MS/MS method; format: ADME, microsome; conditions: read-out: CLH; outline: as §2
HeLa [8] = experiment: Potency index, ratio of autophagy induction of test compound to chloroquine in human HeLa cells; format: functional
BJ [9] = experiment: Antiproliferative activity against human BJ cells assessed as reduction in cell viability at 5 uM incubated for 4 days followed by compound washout measured after 11 days by cell counting method; format: cell-based; conditions: 96 h
Outline: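 Normal BJ fibroblasts synchronized in G1 by 2-day serum starvation (0.1% FBS), released into 10% FBS medium and exposed to 5 μM for 2, 4 or 11 days. After 2 or 4 days drug removed and growth continued in fresh medium up to 11 days. Total cell numbers by automated counter; mean ± S.D., n>6.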

[10] = Antiproliferative activity against human SNU216 cells after 72 hrs by MTT assay; format: functional; conditions: SNU-216, 72 h; outline: as §1
[11] = Antiproliferative activity against human hTERT-RPE1 cells after 72 hrs by MTT assay; format: cell-based, TERT-RPE1; outline: as §1
U2OS = experiment: Antiproliferative activity against human U2OS cells after 72 hrs by MTT assay; format: functional; outline: as §1
AGS = experiment: Antiproliferative activity against human AGS cells after 72 hrs by MTT assay; format: functional; outline: as §1
[12] = Half life in pooled male rat liver microsomes at 3 uM preincubated for 5 mins followed by NADPH addition measured after 45 mins by LC-MS/MS method; format: ADME, microsome
Outline: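 Pooled female or male rat liver microsomes (0.3 mg protein/mL) with 3 μM substrate in 0.1 M phosphate buffer pH 7.4, pre-incubated 5 min at 37 °C, started with 1 mM NADPH. Samples at 0-45 min quenched in cold acetonitrile with internal standard, analysed by LC-MS/MS. Triplicates; midazolam positive control, no-NADPH negative control.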

## N#C/C(=C\c1cccc2cnccc12)c1c[nH]c2ccccc12
AZ-521 cell line
  GI50: 2400 nM
A549
  GI50: 2000 nM
HCT-15
  inhibition in vivo at 20 mg/kg: 74%
SNU1
  GI50: 900 nM
Huh-7
  GI50: 1200 nM
[1]
  microsomal CLint at 3 µM: 59 µL/min/mg
MCF7
  GI50: 1200 nM
HeLa [2]
  inhibition at 0.6 µM: 50%
NUGC-3
  GI50: 1000 nM
[3]
  GI50: 900 nM
BJ [4]
  Activity: Non-Toxic
hTERT-BJ
  fold change (FC): 7.3
[5]
  GI50: 1900 nM
BJ [6]
  Activity: Non-Toxic
HCT-116
  GI50: 1800 nM
SNU-16
  GI50: 1000 nM
SCH
  GI50: 1700 nM
HT-29
  GI50: 900 nM
[7]
  microsomal CLint at 3 µM: 299 µL/min/mg
HeLa [8]
  Ratio: 4 - 10
BJ [9]
  Activity: Non-Toxic
[10]
  GI50: 1900 nM
[11]
  GI50 at 72 h: 5.2 µM
U2OS
  GI50: 1500 nM
AGS
  GI50: 1100 nM
[12]
  half-life at 3 µM: 7.7 min
